Experimental data reported in ChEMBL document CHEMBL4354873, “Rationally Designed Small-Molecule Inhibitors Targeting an Unconventional Pocket on the TLR8 Protein-Protein Interface” (J Med Chem, 2020).
Active and inactive are the calls of the source. The rule behind the calls is not given here.

Experiments:
Assay type in all cases: cell-based
[1] = target: Toll-like receptor 5 (Homo sapiens) (UniProt O60602); test: Inhibition of human TLR5 expressed in HEK-Blue cells assessed as inhibition of flagellin-induced NF-kappaB activation at 20 uM measured after 24 hrs by quanti-blue based SEAP reporter gene assay
Toll-like receptor 5 (Homo sapiens), sequence (O60602 whole entry): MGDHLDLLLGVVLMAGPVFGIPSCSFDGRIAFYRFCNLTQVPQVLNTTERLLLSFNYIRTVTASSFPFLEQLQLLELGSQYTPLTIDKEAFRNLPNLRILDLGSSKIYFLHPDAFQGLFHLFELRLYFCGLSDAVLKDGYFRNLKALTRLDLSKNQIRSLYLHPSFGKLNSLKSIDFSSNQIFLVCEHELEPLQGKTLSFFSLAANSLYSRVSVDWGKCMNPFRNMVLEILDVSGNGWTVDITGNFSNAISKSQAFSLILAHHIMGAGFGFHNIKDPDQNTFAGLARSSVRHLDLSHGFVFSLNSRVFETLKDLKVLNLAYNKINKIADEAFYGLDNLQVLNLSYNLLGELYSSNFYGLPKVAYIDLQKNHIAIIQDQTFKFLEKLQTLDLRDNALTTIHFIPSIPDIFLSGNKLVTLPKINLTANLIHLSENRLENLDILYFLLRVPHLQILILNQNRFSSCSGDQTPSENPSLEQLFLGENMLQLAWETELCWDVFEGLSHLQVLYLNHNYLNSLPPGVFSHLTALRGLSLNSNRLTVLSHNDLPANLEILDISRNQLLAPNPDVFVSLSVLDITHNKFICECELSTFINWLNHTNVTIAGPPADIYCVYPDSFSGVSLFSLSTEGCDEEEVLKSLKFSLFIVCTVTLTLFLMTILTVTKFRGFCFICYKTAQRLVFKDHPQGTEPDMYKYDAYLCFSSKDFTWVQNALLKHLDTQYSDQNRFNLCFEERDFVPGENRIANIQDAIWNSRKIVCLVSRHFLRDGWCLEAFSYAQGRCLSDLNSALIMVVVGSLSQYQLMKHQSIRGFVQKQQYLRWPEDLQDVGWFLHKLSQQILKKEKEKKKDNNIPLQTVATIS
Procedure, shortened: (§1)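 HEK-Blue SEAP format: 4 × 10⁴ cells/well in DMEM with ligand plus compound, 24 h at 37 °C. Supernatant mixed with QUANTI-Blue up to 1 h, then A620 read. Ligands: Pam3CSK4 100 ng/mL (TLR1/2), Pam2CSK4 100 ng/mL (TLR2/6), poly(I:C) 5 µg/mL (TLR3), LPS 20 ng/mL (TLR4), flagellin 50 ng/mL (TLR5), R848 1 µg/mL (TLR7), R848 2 µg/mL (TLR8), ODN2006 0.5 µM (TLR9). Mean ± s.d.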

[2] = target: T1, Toll-like receptor 7 (Homo sapiens) (UniProt Q9NYK1); test: Inhibition of human TLR7 expressed in HEK-Blue cells assessed as inhibition of R848-induced NF-kappaB activation at 20 uM measured after 24 hrs by quanti-blue based SEAP reporter gene assay; procedure, shortened: as §1
T1 sequence (whole entry): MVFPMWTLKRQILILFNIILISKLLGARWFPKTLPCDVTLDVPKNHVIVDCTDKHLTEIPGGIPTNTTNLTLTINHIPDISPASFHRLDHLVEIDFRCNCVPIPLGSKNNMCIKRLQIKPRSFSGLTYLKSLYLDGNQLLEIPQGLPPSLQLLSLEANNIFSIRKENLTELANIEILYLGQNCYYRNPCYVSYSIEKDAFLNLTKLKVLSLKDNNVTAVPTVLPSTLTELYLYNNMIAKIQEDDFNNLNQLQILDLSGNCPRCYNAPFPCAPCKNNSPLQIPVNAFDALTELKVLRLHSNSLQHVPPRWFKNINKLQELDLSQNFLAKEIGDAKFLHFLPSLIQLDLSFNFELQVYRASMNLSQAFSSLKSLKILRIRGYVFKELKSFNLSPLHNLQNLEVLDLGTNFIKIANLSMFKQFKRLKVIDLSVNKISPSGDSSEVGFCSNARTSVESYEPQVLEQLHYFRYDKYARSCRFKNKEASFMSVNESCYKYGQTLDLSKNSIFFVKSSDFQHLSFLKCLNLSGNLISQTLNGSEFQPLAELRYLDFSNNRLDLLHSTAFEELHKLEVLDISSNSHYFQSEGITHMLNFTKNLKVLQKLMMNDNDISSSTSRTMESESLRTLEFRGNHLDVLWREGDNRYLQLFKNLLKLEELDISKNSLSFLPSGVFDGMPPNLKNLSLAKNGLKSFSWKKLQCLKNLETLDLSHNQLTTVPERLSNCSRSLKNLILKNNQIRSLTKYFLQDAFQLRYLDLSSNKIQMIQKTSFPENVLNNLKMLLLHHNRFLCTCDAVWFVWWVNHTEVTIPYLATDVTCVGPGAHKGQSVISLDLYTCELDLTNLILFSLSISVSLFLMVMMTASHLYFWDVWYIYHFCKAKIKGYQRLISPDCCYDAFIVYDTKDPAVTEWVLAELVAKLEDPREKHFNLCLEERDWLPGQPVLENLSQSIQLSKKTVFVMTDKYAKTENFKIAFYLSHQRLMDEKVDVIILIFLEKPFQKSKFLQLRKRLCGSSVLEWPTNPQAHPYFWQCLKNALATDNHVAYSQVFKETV

[3] = target: T2, Toll-like receptor 8 (Homo sapiens) (UniProt Q9NR97); test: Inhibition of human TLR8 expressed in HEK-Blue cells assessed as inhibition of R848-induced NF-kappaB activation at 20 uM measured after 24 hrs by quanti-blue based SEAP reporter gene assay; procedure, shortened: as §1
T2 sequence (whole entry): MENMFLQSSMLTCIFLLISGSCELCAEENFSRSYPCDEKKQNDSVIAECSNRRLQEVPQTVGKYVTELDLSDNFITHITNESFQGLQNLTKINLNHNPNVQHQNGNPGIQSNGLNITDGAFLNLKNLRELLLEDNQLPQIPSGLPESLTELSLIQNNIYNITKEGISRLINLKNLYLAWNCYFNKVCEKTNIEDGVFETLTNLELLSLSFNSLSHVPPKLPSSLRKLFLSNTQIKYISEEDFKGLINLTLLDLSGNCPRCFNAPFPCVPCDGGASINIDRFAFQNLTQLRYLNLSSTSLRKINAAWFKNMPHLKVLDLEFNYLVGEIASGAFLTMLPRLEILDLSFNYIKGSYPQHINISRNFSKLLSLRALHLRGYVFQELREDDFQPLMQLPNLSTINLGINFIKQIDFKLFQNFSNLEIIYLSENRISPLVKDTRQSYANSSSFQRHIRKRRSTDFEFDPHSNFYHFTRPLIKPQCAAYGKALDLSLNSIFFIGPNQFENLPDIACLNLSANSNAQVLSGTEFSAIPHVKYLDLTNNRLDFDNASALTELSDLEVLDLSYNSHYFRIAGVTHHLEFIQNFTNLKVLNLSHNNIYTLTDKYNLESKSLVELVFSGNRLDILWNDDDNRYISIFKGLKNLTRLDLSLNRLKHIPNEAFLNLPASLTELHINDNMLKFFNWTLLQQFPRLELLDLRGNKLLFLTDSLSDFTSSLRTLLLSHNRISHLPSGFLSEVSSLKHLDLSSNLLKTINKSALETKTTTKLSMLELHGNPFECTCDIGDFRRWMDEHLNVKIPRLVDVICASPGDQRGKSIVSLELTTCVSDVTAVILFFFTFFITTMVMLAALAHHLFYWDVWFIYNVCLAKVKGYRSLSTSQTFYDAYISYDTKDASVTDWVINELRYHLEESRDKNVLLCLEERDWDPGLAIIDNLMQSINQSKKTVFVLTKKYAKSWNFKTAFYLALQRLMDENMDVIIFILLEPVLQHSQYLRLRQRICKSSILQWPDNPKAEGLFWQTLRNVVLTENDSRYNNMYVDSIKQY

[4] = target: T2, Toll-like receptor 8 (Homo sapiens); test: Inhibition of TLR8 in human monocytes assessed as reduction in R848-induced phosphorylated IRAK4 expression measured after 2 hrs by Western blot analysis
Procedure, shortened: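 Monocyte cell lines, 2 × 10⁶/well, differentiated with PMA 100 ng/mL for 24 h. After washes, cells in unsupplemented RPMI received R848 1 µg/mL with varying compound concentrations for 2 h. Nuclear/cytoplasmic fractions extracted and resolved on 10% SDS-PAGE. Blots probed for p65, TRAF3 and p-IRAK4 (1:1000); lamin A/C (nuclear) and β-actin (cytoplasmic) as loading controls.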

[5] = target: T2, Toll-like receptor 8 (Homo sapiens); test: Inhibition of TLR8 in human monocytes assessed as reduction in R848-induced IL1beta production measured after 24 hrs by ELISA
Procedure, shortened: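 Human monocyte cell lines in RPMI 1640 with 10% FBS and 0.05 mM 2-mercaptoethanol, 1 × 10⁶/well, 24 h. After PBS washes, fresh RPMI added with R848 1 µg/mL and varying compound concentrations for 24 h. Supernatant TNF-α, IL-6 and IL-1β measured by ELISA.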

SMILES: CSc1nnc(CCCO)n1-c1cc(C)c(C)c(C)c1
- inhibition [1]: inactive
- inhibition [2]: inactive
- inhibition [3]: Active
- inhibition [4]: Dose-dependent effect
- inhibition [5]: Dose-dependent effect
